Measurements from ChEMBL document CHEMBL5030505, “Assessment of NR4A Ligands That Directly Bind and Modulate the Orphan Nuclear Receptor Nurr1” (J Med Chem, 2020).
Active and inactive are the calls of the source. No cut-off for these calls is given here.

How the values were obtained:
Type in all cases: cell-based
[1] = molecular target: Nuclear receptor subfamily 4 group A member 2 (Homo sapiens) (UniProt P43354); experiment: Modulation of full length human Nurr1 expressed in HEK293T cells co-transfected with luciferase reporter plasmid harboring NurRE response element assessed as increase in luciferase activity incubated for 18 hrs by luciferase reporter gene assay; conditions: filed as modulator, dose 0.01-1 µM
Method in brief: (§1)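 Full-length Nurr1 plasmid, alone (2 μg) or 1 μg plus full-length RXRα (1 μg), cotransfected with 3xNBRE- or 3xNurRE-luciferase reporter (6 μg) using Lipofectamine 2000, 18 h. Cells replated at 10,000/well for 4 h. Four ligand concentrations, or vehicle (water, ethanol or DMSO), added in quadruplicate for 18 h. Luciferase read. Fold change vs vehicle, mean ± s.e.m., one-way ANOVA vs vehicle.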

[2] = molecular target: Nuclear receptor subfamily 4 group A member 2 (Homo sapiens) (UniProt P43354); experiment: Modulation of full length human Nurr1 expressed in HEK293T cells co-transfected with RXRalpha and luciferase reporter plasmid harboring NBRE response element assessed as increase in luciferase activity incubated for 18 hrs by luciferase reporter gene assay; conditions: filed as modulator, dose 0.01-1 µM; method in brief: as §1
PC-12 [3] = experiment: Modulation of Gal4-fused VP16 expressed in PC12 cells co-transfected with UAS repoter gene assessed as increase in luciferase activity at 0.01 to 1 uM incubated for 18 hrs by luciferase reporter gene assay; conditions: Human alphaherpesvirus 2, filed as modulator, dose 0.01-1 µM
Method in brief: (§2)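 Cells in 10-cm dishes were transfected with Gal4-VP16 expression plasmid (2 μg) plus 5xUAS-luciferase reporter (2 μg) for 18 h. They were replated at 10,000 cells/well for 4 h, then given ligand or vehicle (water, ethanol or DMSO) in quadruplicate for 18 h. Luciferase was read with Britelite Plus. Fold change is versus vehicle-treated cells, with one-way ANOVA versus vehicle.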

[4] = molecular target: Nuclear receptor subfamily 4 group A member 2 (Homo sapiens) (UniProt P43354); experiment: Modulation of full length human Nurr1 expressed in SKNBE(2) cells co-transfected with luciferase reporter plasmid harboring NurRE response element assessed as increase in luciferase activity incubated for 18 hrs by luciferase reporter gene assay; conditions: SKNBE2, filed as modulator, dose 0.01-1 µM
PC-12 [5] = experiment: Cytotoxicity in rat PC-12 cells assessed as reduction in cell viability at 0.01 to 1 uM incubated for 18 hrs by Cell Titer-Glo assay; conditions: pc-12, 18 h, dose 0.01-1 µM
Method in brief: (§3)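 Cells seeded at 1.5 million per 10-cm dish. Next day they were replated at 10,000 cells/well and rested 4 h. Ligand or vehicle (water, ethanol or DMSO, by ligand) was added in dose-response format in quadruplicate. After 18 h, viability was read by CellTiter-Glo luminescence. Data are mean ± s.e.m., generally representative of 2 independent experiments. One-way ANOVA versus vehicle.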

[6] = molecular target: Nuclear receptor subfamily 4 group A member 2 (Homo sapiens) (UniProt P43354); experiment: Modulation of full length human Nurr1 expressed in PC12 cells co-transfected with RXRalpha and luciferase reporter plasmid harboring NBRE response element assessed as increase in luciferase activity incubated for 18 hrs by luciferase reporter gene assay; conditions: PC-12, filed as modulator, dose 0.01-1 µM
Method in brief: (§4)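 PC12 cells were grown at 37°C and 5% CO2 in […] medium with 15% horse serum and 2.5% FBS. They were transfected with full-length Nurr1 (1 μg) plus full-length RXRα (1 μg) and 3xNBRE- or 3xNurRE-luciferase reporter (6 μg) for 18 h, then replated at 10,000 cells/well for 4 h. Ligand or vehicle (water, ethanol or DMSO) was added in quadruplicate for 18 h. Luminescence was read as fold change over vehicle. Results are mean ± s.e.m., n=4, from 2 independent experiments, analysed by one-way ANOVA against vehicle.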

[7] = molecular target: Nuclear receptor subfamily 4 group A member 2 (Homo sapiens) (UniProt P43354); experiment: Modulation of full length human Nurr1 expressed in PC12 cells co-transfected with RXRalpha and luciferase reporter plasmid harboring NurRE response element assessed as increase in luciferase activity incubated for 18 hrs by luciferase reporter gene assay; conditions: PC-12, filed as modulator, dose 0.01-1 µM; method in brief: as §4
[8] = molecular target: Nuclear receptor subfamily 4 group A member 2 (Homo sapiens) (UniProt P43354); experiment: Modulation of full length human Nurr1 expressed in PC12 cells co-transfected with luciferase reporter plasmid harboring NBRE response element assessed as increase in luciferase activity incubated for 18 hrs by luciferase reporter gene assay; conditions: PC-12, filed as modulator, dose 0.01-1 µM
Method in brief: (§5)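 Here PC12 cells (FK-12 medium, 15% horse serum, 2.5% FBS, 37°C, 5% CO2) received full-length Nurr1 (2 μg) without RXRα, plus 3xNBRE- or 3xNurRE-luciferase reporter (6 μg), for 18 h. Cells were replated at 10,000/well for 4 h, then treated with ligand or vehicle in quadruplicate for 18 h. Luciferase luminescence was normalized to vehicle-treated cells. Results are mean ± s.e.m. (n=4) from 2 independent experiments, with one-way ANOVA against vehicle.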

SK-N-BE(2) [9] = experiment: Cytotoxicity in human SKNBE2 cells assessed as reduction in cell viability at 0.01 to 1 uM incubated for 18 hrs by Cell Titer-Glo assay; conditions: dose 0.01-1 µM; method in brief: as §3
[10] = molecular target: Nuclear receptor subfamily 4 group A member 2 (Homo sapiens) (UniProt P43354); experiment: Modulation of full length human Nurr1 expressed in SKNBE(2) cells co-transfected with luciferase reporter plasmid harboring NBRE response element assessed as increase in luciferase activity incubated for 18 hrs by luciferase reporter gene assay; conditions: SKNBE2, filed as modulator, dose 0.01-1 µM
Method in brief: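 Transfection of SK-N-BE(2)-C cells (1:1 EMEM/F12, 10% FBS, 37°C, 5% CO2) used full-length Nurr1 alone (2 μg, no RXRα) with 3xNBRE- or 3xNurRE-luciferase reporter (6 μg) for 18 h. Cells were replated at 10,000/well for 4 h, then exposed to ligand or vehicle in quadruplicate for 18 h. Luminescence was expressed as fold over vehicle, as mean ± s.e.m. (n=4) from 2 independent experiments, one-way ANOVA against vehicle.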

[11] = molecular target: Nuclear receptor subfamily 4 group A member 2 (Homo sapiens) (UniProt P43354); experiment: Modulation of full length human Nurr1 expressed in PC12 cells co-transfected with luciferase reporter plasmid harboring NurRE response element assessed as increase in luciferase activity incubated for 18 hrs by luciferase reporter gene assay; conditions: PC-12, filed as modulator, dose 0.01-1 µM; method in brief: as §5
HEK-293T [12] = experiment: Cytotoxicity in human HEK293T cells assessed as reduction in cell viability at 0.01 to 1 uM incubated for 18 hrs by Cell Titer-Glo assay; conditions: dose 0.01-1 µM; method in brief: as §3
[13] = molecular target: Nuclear receptor subfamily 4 group A member 2 (Homo sapiens) (UniProt P43354); experiment: Modulation of full length human Nurr1 expressed in SKNBE(2) cells co-transfected with RXRalpha and luciferase reporter plasmid harboring NBRE response element assessed as increase in luciferase activity incubated for 18 hrs by luciferase reporter gene assay; conditions: SKNBE2, filed as modulator, dose 0.01-1 µM
Method in brief: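 SK-N-BE(2)-C cells were kept in 1:1 EMEM/F12 with 10% FBS at 37°C and 5% CO2. They were cotransfected with full-length Nurr1 (1 μg), full-length RXRα (1 μg) and 3xNBRE- or 3xNurRE-luc reporter (6 μg) for 18 h, replated at 10,000 cells/well for 4 h, and then treated with ligand or vehicle in quadruplicate for 18 h. The readout was luciferase luminescence as fold over vehicle, reported as mean ± s.e.m. (n=4) from 2 independent experiments, one-way ANOVA.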

[14] = molecular target: Nuclear receptor subfamily 4 group A member 2 (Homo sapiens) (UniProt P43354); experiment: Modulation of full length human Nurr1 expressed in HEK293T cells co-transfected with RXRalpha and luciferase reporter plasmid harboring NurRE response element assessed as increase in luciferase activity incubated for 18 hrs by luciferase reporter gene assay; conditions: filed as modulator, dose 0.01-1 µM; method in brief: as §1
SKNBE2 = experiment: Modulation of Gal4-fused VP16 expressed in SKNBE(2) cells co-transfected with UAS repoter gene assessed as increase in luciferase activity at 0.01 to 1 uM incubated for 18 hrs by luciferase reporter gene assay; conditions: Human alphaherpesvirus 2, filed as modulator, dose 0.01-1 µM; method in brief: as §2
[15] = molecular target: Nuclear receptor subfamily 4 group A member 2 (Homo sapiens) (UniProt P43354); experiment: Modulation of full length human Nurr1 expressed in HEK293T cells co-transfected with luciferase reporter plasmid harboring NBRE response element assessed as increase in luciferase activity incubated for 18 hrs by luciferase reporter gene assay; conditions: filed as modulator, dose 0.01-1 µM; method in brief: as §1
HEK293T = experiment: Modulation of Gal4-fused VP16 expressed in HEK293T cells co-transfected with UAS repoter gene assessed as increase in luciferase activity at 0.01 to 1 uM incubated for 18 hrs by luciferase reporter gene assay; conditions: Human alphaherpesvirus 2, filed as modulator, dose 0.01-1 µM; method in brief: as §2
SK-N-BE(2) [16] = experiment: Cytotoxicity in human SKNBE2 cells assessed as reduction in cell viability at 0.5 to 5 uM incubated for 18 hrs by Cell Titer-Glo assay; conditions: dose 0.5-5 µM; method in brief: as §3
HEK-293T [17] = experiment: Cytotoxicity in human HEK293T cells assessed as reduction in cell viability at 0.5 to 5 uM incubated for 18 hrs by Cell Titer-Glo assay; conditions: dose 0.5-5 µM; method in brief: as §3
PC-12 [18] = experiment: Cytotoxicity in rat PC-12 cells assessed as reduction in cell viability at 0.5 to 5 uM incubated for 18 hrs by Cell Titer-Glo assay; conditions: pc-12, 18 h, dose 0.5-5 µM; method in brief: as §3

Nuclear receptor subfamily 4 group A member 2 (Homo sapiens), sequence (P43354 whole entry, the tested form may be a part): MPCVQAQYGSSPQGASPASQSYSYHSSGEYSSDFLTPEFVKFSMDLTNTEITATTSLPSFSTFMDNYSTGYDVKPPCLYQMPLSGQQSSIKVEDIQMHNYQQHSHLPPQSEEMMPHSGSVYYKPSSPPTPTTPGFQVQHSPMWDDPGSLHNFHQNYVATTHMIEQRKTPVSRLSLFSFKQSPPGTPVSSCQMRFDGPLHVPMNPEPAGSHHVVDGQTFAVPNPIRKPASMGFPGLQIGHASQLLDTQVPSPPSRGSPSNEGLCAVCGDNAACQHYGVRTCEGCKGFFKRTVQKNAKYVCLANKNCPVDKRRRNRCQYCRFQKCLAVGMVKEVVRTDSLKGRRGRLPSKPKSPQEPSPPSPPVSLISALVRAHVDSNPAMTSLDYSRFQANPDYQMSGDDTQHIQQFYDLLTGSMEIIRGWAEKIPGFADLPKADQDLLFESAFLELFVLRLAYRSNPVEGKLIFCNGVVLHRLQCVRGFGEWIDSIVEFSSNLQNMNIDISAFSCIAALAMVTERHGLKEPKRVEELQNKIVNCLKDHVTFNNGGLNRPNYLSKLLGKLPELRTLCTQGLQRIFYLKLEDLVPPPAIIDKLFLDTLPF

| Activity [1] | Activity [2] | Activity [4] | Activity [6] | Activity [7] | Activity [8] | Activity [10] | Activity [11] | Activity [13] | Activity [14] | Activity [15] | Compound | Activity (PC-12 [3]) | Activity (PC-12 [5]) | Activity (SK-N-BE(2) [9]) | Activity (HEK-293T [12]) | Activity (SKNBE2) | Activity (HEK293T) | Activity (SK-N-BE(2) [16]) | Activity (HEK-293T [17]) | Activity (PC-12 [18]) |
| --- | --- | --- | --- | --- | --- | --- | --- | --- | --- | --- | --- | --- | --- | --- | --- | --- | --- | --- | --- | --- |
| Dose-Dependent Effect | Dose-Dependent Effect | Dose-Dependent Effect | Dose-Dependent Effect | Dose-Dependent Effect | Dose-Dependent Effect | Dose-Dependent Effect | Dose-Dependent Effect | Dose-Dependent Effect | Dose-Dependent Effect | Dose-Dependent Effect | O=C(Nc1ccccc1)c1cn2cc(-c3ccccn3)ccc2n1 | Active | Non-Toxic | Non-Toxic | Non-Toxic | Active | Active |  |  |  |
|  |  |  |  |  |  |  |  |  |  |  | O=C(O)c1ccc2nc(-c3ccc(F)cc3)[nH]c2c1 |  |  |  |  |  |  | Non-Toxic | Non-Toxic | Non-Toxic |
